This is an account of results in publication PMC3553303 (Biochemical pharmacology, 2012).

In test [1] the test system is human neutrophils. Nature of the test: Neutrophil chemotaxis assay. To be noted: read-out: Neutrophils Chemotaxis EC50, N.A. = non-active. It counts as cell-based.
The target in test [2] is T1, FPR2 (Homo sapiens, UniProt P25090).
T1 sequence (P25090 1-351): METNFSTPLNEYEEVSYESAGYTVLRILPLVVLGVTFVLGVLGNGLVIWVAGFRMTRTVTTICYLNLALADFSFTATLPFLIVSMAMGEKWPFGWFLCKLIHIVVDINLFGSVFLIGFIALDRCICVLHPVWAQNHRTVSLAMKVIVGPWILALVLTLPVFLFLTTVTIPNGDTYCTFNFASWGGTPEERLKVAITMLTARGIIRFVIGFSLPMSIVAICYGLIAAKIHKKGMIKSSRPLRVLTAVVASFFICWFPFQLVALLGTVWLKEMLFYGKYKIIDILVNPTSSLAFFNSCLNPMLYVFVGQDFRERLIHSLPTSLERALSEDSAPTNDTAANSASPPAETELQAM
Put plainly: PathHunter β-arrestin recruitment, FPR2-CHO-K1 cells. It counts as cell-based. The note with it: read-out: β-arrestin recruitment EC50. In short, it runs like this: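 The assay used the PathHunter enzyme-fragment complementation format in FPR2-transfected CHO-K1 cells. Thawed cells were plated at 5000/well in the kit medium and held 48 h at 37 °C with 5% CO2. Test compound was serially diluted at constant DMSO and added for 90 min at 37 °C, then detection reagent for 60 min at room temperature. Chemiluminescence was read.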
Background: Activated receptors often draw arrestin, which recruitment assays turn into a signal.

Test [3] deals with T1, FPR2. Nature of the test: Ca2+ mobilization in FPR2-HL-60 cells. The format is cell-based. The note with it: percentage of the response induced by 5 nM WKYMVM. On the technique in general: A change in cytosolic calcium serves as a functional read-out for many receptors and channels.
Test [4] has as its target bombesin receptor (BB2) (Homo sapiens, UniProt P30550). It counts as binding. To be noted: read-out: Ki, displacement of [125I][Tyr4]bombesin; PC3 cells. On the technique in general: Displacement assays read how much labelled ligand stays bound in the presence of the test substance.
In test [5] the target is T2, FPR1 (Homo sapiens, UniProt P21462).
T2 sequence (P21462 1-350): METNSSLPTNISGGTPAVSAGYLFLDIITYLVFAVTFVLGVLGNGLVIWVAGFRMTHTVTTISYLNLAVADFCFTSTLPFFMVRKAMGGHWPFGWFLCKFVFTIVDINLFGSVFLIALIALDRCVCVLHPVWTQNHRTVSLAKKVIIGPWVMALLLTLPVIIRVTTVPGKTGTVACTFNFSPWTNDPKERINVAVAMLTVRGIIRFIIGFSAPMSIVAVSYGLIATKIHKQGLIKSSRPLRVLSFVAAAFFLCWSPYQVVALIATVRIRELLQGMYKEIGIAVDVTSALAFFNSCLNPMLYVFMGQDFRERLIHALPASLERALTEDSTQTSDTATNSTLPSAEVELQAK
Nature of the test: PathHunter β-arrestin recruitment, FPR1-CHO-K1 cells. It counts as cell-based. To be noted: read-out: β-arrestin recruitment EC50.

The target in test [6] is T2, FPR1. Put plainly: Ca2+ mobilization in FPR1-HL-60 cells. The format is cell-based. To be noted: percentage of the response induced by 5 nM fMLF.

Molecules are shown by their SMILES.

Chain of bombesin receptor (BB2) (P30550 whole entry): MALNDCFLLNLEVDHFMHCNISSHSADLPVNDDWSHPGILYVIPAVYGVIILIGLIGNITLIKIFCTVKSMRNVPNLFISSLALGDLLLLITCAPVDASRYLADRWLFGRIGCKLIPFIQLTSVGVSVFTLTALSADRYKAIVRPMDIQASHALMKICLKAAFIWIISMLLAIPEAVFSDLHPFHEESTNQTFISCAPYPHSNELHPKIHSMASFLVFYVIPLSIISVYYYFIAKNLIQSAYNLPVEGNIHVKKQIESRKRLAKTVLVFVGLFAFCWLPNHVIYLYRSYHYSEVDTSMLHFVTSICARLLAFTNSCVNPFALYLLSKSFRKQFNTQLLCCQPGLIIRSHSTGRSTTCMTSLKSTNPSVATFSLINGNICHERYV

For orientation: EC50 means the concentration giving half of the maximal effect. As for `C[C@@](Cc1c[nH]c2ccccc12)(NC(=O)Nc1ccc([N+](=O)[O-])cc1)C(=O)NCC1(c2ccccn2)CCCCC1` [PD168368], the EC50 in test [1] was determined as 700 ± 150 nM; in test [2], 11100 ± 2800 nM. The “Ca2+ Mobilization in HL-60 cells FPR2 Efficacy” value in test [3] is recorded as 75%.
For orientation: Ki means a measure of affinity in units of concentration, obtained from inhibition or displacement. For the compound `COc1ccc(C2(CNC(=O)[C@](C)(Cc3c[nH]c4ccccc34)NC(=O)Nc3ccc([N+](=O)[O-])cc3)CCCCC2)nc1` [PD176252], the Ki in test [4] turned out to be 66 nM. The EC50 was determined as 810 ± 220 nM in test [1], 8800 ± 2000 nM in test [2] and 3800 ± 1100 nM in test [5]. In test [3], the “Ca2+ Mobilization in HL-60 cells FPR2 Efficacy” value was 90%. Further, the “Ca2+ Mobilization in HL-60 cells FPR1 Efficacy” value in test [6] is recorded as 100%.
